Molecules are shown by their SMILES. In all, about 120,000 compounds went through this assay and about 20 (0.02%) were called active.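 How the source made its calls: active means inhibition above 30.3% in the primary screen of four-compound pools, then above 30% when the compound was retested; inconclusive means passed the primary limit but could not be retested; inactive means the rest.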 The full list was thinned out, with actives kept by preference.

This experiment can be described thus: Candida albicans biofilm persister killing – 4-compound mixtures, primary screen (AID 1242).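 Further: compounds exposed to preformed 24 h biofilms for 48 h; 0% = untreated biofilm control and 100% = clotrimazole plus chlorhexidine kill blank.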 To be noted: C. albicans biofilm persisters + clotrimazole, fluorescence viability, primary screen in compound mixtures, stronger effect = higher value. An outline of the steps: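 Assay system: C. albicans biofilms / Medium: RPMI/MOPS medium, pH 7.0 / Schedule: biofilm formation 24 h, compound exposure 48 h, 37 °C / Measured by: Alamar Blue fluorescence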

As for `O=C(c1cccc([N+](=O)[O-])c1)N1CCN(C(=O)c2ccco2)CC1`, the inhibition – broadly, the change of the read-out against control, counted positive when it falls – (at 7.6 µM unless noted) is 0.32% (inactive). As for `COC(=O)c1cccc(NS(C)(=O)=O)c1`, where the note is “at 7.6 µM unless noted”, the inhibition was 13.2% (inactive). Still for that read-out and setting: in the case of `Cn1ccc(NC(=O)Nc2ccc(Cl)cc2)n1` it was 16.2% (inactive); in that of `Cc1ccc(O)c(NC(=S)NC(=O)COc2ccc(Br)cc2)c1`, 9.22% (inactive). On to `CCN(CC)C(=O)C(=O)Nc1cccc(Br)c1`, for which the inhibition (at 7.6 µM unless noted) was 10% (inactive). Take `COc1ccccc1CNC(=O)CNC(=O)c1cn(-c2ccccc2OC)c(=O)c2ccccc12`: where the note is “at 7.6 µM unless noted”, the inhibition was 24.6% (inactive). In the case of `OCCC1CN(Cc2ccc(Oc3ncccn3)cc2)CCN1CCc1ccccc1` (configuration not stated), the inhibition (at 7.6 µM unless noted) is 23.9% (inactive).

In the case of `CC(NCc1nc2ccccc2n1C)C12CC3CC(CC(C3)C1)C2` (configuration not stated), the inhibition was 63.4% (inactive) (at 7.6 µM) and 0.64% (measured here: individual compound retest, at 61 µM). For the compound `O=C(NC(=S)Nc1ccc(S(=O)(=O)Nc2ncccn2)cc1)c1cccc(Br)c1`, the inhibition (at 7.6 µM unless noted) is 20.2% (inactive). With `Nc1c(N(CCO)C(=O)C2CCCCC2)c(=O)[nH]c(=O)n1Cc1ccccc1`, the inhibition (at 7.6 µM unless noted) was 4.09% (inactive). Still for that read-out and setting: in the case of `Cc1cc(C)c(C)c(S(=O)(=O)N[C@@H](C)C(=O)OC(C)C(=O)NC(N)=O)c1C` (some centres not stated) it was 14.7% (inactive).

Take `Cc1ccc(S(=O)(=O)/N=C(\N)c2ccc(F)cc2)cc1`: for the setting “at 7.6 µM unless noted”, the inhibition is 3.79% (inactive). With `O=C(OCc1ccc([N+](=O)[O-])cc1)c1ccccn1`, the inhibition (at 7.6 µM unless noted) is 15% (inactive). For `Cc1cc(C)n(-c2ccc(C(=O)O)cc2[N+](=O)[O-])n1`, the inhibition (at 7.6 µM unless noted) was 2.45% (inactive). Take `COc1cc(N/C=C2\CC(=O)NC(C)=C2C#N)cc(OC)c1OC`: the inhibition (at 7.6 µM unless noted) was 14.1% (inactive). Still for that read-out and setting: the figure for `O=C(Nc1ccc(F)cc1)N1CCCC(c2nc3c(nnn3Cc3ccccc3Cl)c(=O)[nH]2)C1` (configuration not stated) is 11.9% (inactive); for `NC(=O)Cc1nc2scc(-c3ccc(Cl)cc3)c2c(=O)[nH]1` it is 4.85% (inactive); for `CC(=O)Nc1ccc(OCC(=O)NCc2ccc(C)cc2)cc1` it is 10.5% (inactive). Same read-out and setting: in the case of `COc1ccc(C2NC(=S)NC3=C2CCc2ccccc23)cc1OC` (configuration not stated) it was 18.9% (inactive).

Consider `COc1ccc(Cl)cc1CSc1ncn[nH]1`, for which the inhibition (at 7.6 µM unless noted) is 13.5% (inactive). For `COc1cccc(-n2c(=S)sc3c(=O)n(-c4ccccc4OC)c(SCC4OCCO4)nc32)c1`, the inhibition (at 7.6 µM unless noted) was 28.1% (inactive). Same read-out and setting: in the case of `OC1CCCN(c2ncnc3c2nnn3Cc2c(F)cccc2Cl)C1` (configuration not stated) it was 19.6% (inactive); in that of `Cc1cnc(C(=O)OCC(=O)N2CCc3ccccc32)cn1`, -4.77% (inactive). `COCCn1c(C)cc(C(=O)CSc2nc3ccccc3c(=O)n2C(C)COC)c1C` (configuration not stated): the inhibition (at 7.6 µM unless noted) was 8.22% (inactive). `Cc1nc(CNS(=O)(=O)c2cc([N+](=O)[O-])ccc2C)cs1`: under “at 7.6 µM unless noted”, the inhibition is 22.4% (inactive).

For the compound `CCCCCCCC(=O)OC(CN1CCCCCC1)CN1CCCC1=O` (configuration not stated), for the setting “at 7.6 µM unless noted”, the inhibition is 0.73% (inactive).

The record behind these values is PubChem BioAssay AID1242 (PCMD, 2008).
